# Source: ChEMBL document CHEMBL1135427, “Osteoadsorptive bisphosphonate derivatives of fluoroquinolone antibacterials” (2002)
# Legend:
# [1] = system: Escherichia coli; experiment: Antibacterial activity determined as minimal inhibitory concentration (MIC) against Escherichia coli OKI 35034; assay type: functional
# Outline: (§1)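 Agar dilution. Compounds were dissolved in 0.2% NaHCO3, or in DMSO if insoluble, and mixed into molten agar at 50 °C. After the agar set, bacterial suspension was streaked onto the surface. MIC was read after 48 h of incubation at 37 °C.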
# [2] = system: Helicobacter pylori; experiment: Antibacterial activity determined as minimal inhibitory concentration (MIC) against Helicobacter pylori HIH 27604; assay type: functional; outline: as §1
# [3] = system: Helicobacter pylori; experiment: Antibacterial activity determined as minimal inhibitory concentration (MIC) against Helicobacter pylori HIH 27606; assay type: functional; outline: as §1
# [4] = system: Pseudomonas aeruginosa; experiment: Antibacterial activity determined as minimal inhibitory concentration (MIC) against Pseudomonas aeruginosa ATCC 27853; assay type: functional; outline: as §1
# [5] = Antibacterial activity determined as minimal inhibitory concentration (MIC) against […] OKI 60002; assay type: functional; outline: as §1
# [6] = system: Salmonella typhi; experiment: Antibacterial activity determined as minimal inhibitory concentration (MIC) against Salmonella typhi OKI 10084; assay type: functional, Salmonella enterica subsp. enterica serovar Typhi; conditions: Salmonella enterica
# Outline: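 Agar dilution against a laboratory strain. Compounds were dissolved in 0.2% NaHCO3, or in DMSO if insoluble, and mixed into molten agar at 50 °C. Bacterial suspension was streaked onto the solidified agar. Plates were incubated 48 h at 37 °C. MIC was taken as the lowest concentration inhibiting bacterial growth.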
# [7] = system: Staphylococcus epidermidis; experiment: Antibacterial activity determined as minimal inhibitory concentration (MIC) against Staphylococcus epidermidis ATCC 110001; assay type: functional; outline: as §1
# [8] = system: Enterococcus faecalis; experiment: Antibacterial activity determined as minimal inhibitory concentration (MIC) against Streptococcus faecalis OKI 80171; assay type: functional; outline: as §1
# [9] = system: Staphylococcus aureus; experiment: Antibacterial activity determined as minimal inhibitory concentration (MIC) against Staphylococcus aureus ATCC 25923; assay type: functional; outline: as §1
# [10] = system: Aggregatibacter actinomycetemcomitans; experiment: Antibacterial activity determined as minimal inhibitory concentration (MIC) against Actinobacillus actinomycetecommitans ATCC 29527; value ranges from 1-2; assay type: functional; outline: as §1
# [11] = system: Staphylococcus aureus; experiment: Antibacterial activity determined as minimal inhibitory concentration (MIC) against Staphylococcus aureus ATCC 12598; value ranges from 8-16; assay type: functional; outline: as §1
# [12] = system: Staphylococcus aureus; experiment: Antibacterial activity determined as minimal inhibitory concentration (MIC) against Methicillin resistant Staphylococcus aureus; assay type: functional
# [13] = system: Staphylococcus aureus; experiment: Antibacterial activity determined as minimal inhibitory concentration (MIC90) against Methicillin sensitive Staphylococcus aureus; assay type: functional
# Outline: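 Broth microdilution on clinical isolates. Compounds were serially diluted from 256 to 0.5 μg/mL. Log-phase bacteria were added (A540 = 0.15 × 10^7 cfu/mL) and incubated 18 h at 37 °C, then growth was inspected macroscopically. MIC was the lowest concentration inhibiting growth. MIC90 was calculated across multiple isolates from median MIC ±1 SD using the z statistic.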
# [14] = system: Staphylococcus aureus; experiment: Antibacterial activity determined as minimal inhibitory concentration (MIC) against Staphylococcus aureus ATCC 25923; value ranges from 8-16; assay type: functional; outline: as §1
# [15] = system: Aggregatibacter actinomycetemcomitans; experiment: Antibacterial activity determined as minimal inhibitory concentration (MIC) against Actinobacillus actinomycetecommitans ATCC 29527; assay type: functional; outline: as §1
# [16] = system: Staphylococcus aureus; experiment: Antibacterial activity determined as minimal inhibitory concentration (MIC) against Staphylococcus aureus ATCC 12598; assay type: functional; outline: as §1
SMILES,MIC [1],MIC [2],MIC [3],MIC [4],MIC [5],MIC [6],MIC [7],MIC [8],MIC [9],MIC [10],MIC [11],MIC [12],MIC90 [13],MIC [14],MIC [15],MIC [16]
O=C(O)c1cn(C2CC2)c2cc(N3CCN(C(P(=O)(O)O)P(=O)(O)O)CC3)c(F)cc2c1=O,< 0.39 µg/mL,12.5 µg/mL,12.5 µg/mL,25 µg/mL,6.25 µg/mL,0.78 µg/mL,25 µg/mL,100 µg/mL,50 µg/mL,,,,,,,
O=C(O)c1cn(C2CC2)c2cc(N3CCN(CC(P(=O)(O)O)P(=O)(O)O)CC3)c(F)cc2c1=O,0.78 µg/mL,3.12 µg/mL,0.78 µg/mL,25 µg/mL,< 0.39 µg/mL,0.78 µg/mL,25 µg/mL,50 µg/mL,,2 µg/mL,16 µg/mL,> 8 µg/mL,51.3 µg/mL,16 µg/mL,,
CCOP(=O)(OCC)C(N1CCN(c2cc3c(cc2F)c(=O)c(C(=O)O)cn3C2CC2)CC1)P(=O)(OCC)OCC,0.78 µg/mL,25 µg/mL,25 µg/mL,> 100 µg/mL,25 µg/mL,0.78 µg/mL,6.25 µg/mL,50 µg/mL,12.5 µg/mL,,,,,,,
O=C(O)c1cn(C2CC2)c2cc(N3CCNCC3)c(F)cc2c1=O [CIPROFLOXACIN],< 0.39 µg/mL,0.78 µg/mL,< 0.39 µg/mL,3.12 µg/mL,< 0.39 µg/mL,< 0.39 µg/mL,0.78 µg/mL,3.12 µg/mL,1.56 µg/mL,,,> 8 µg/mL,1.65 µg/mL,,0.25 µg/mL,2 µg/mL
CCOP(=O)(OCC)C(CN1CCN(c2cc3c(cc2F)c(=O)c(C(=O)O)cn3C2CC2)CC1)P(=O)(OCC)OCC,< 0.39 µg/mL,0.78 µg/mL,< 0.39 µg/mL,3.12 µg/mL,< 0.39 µg/mL,< 0.39 µg/mL,0.78 µg/mL,3.12 µg/mL,3.12 µg/mL,,,> 8 µg/mL,3.91 µg/mL,,< 0.25 µg/mL,1 µg/mL
